Each structure is given as a SMILES string. Activity calls are given as the source filed them. The rule behind the calls is not given here.

From ChEMBL document CHEMBL2163317, “Selective inhibition of the tumor marker aldo-keto reductase family member 1B10 by oleanolic acid” (J Nat Prod, 2011) come the findings set out here.

The target in assay [1] is Aldo-keto reductase family 1 member B1 (Homo sapiens, UniProt P15121). Kind of assay: Inhibition of reductase activity of N-terminal 6His-tagged human recombinant AKR1B1 expressed in Escherichia coli BL21(DE3) assessed as assessed as pyridine-3-aldehyde reduction. The procedure, abridged: (§1)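 Forward reductase assay at 25 C with purified recombinant enzyme from E. coli BL21(DE3) pLysS. Buffer was 0.1 M potassium phosphate pH 7.4 with 0.1 mM NADPH and 0.2 mM pyridine-3-aldehyde. Rate read as NADPH absorbance change at 340 nm. IC50 reported as mean of at least three determinations. Selectivity is the AKR1B1 IC50 divided by the AKR1B10 IC50.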

The species entered for assay [2] is Homo sapiens. The assay can be described thus: Selectivity ratio of IC50 for human recombinant AKR1B1 to IC50 for human AKR1B10. Put shortly:
as §1

In assay [3] the target is T1, Aldo-keto reductase family 1 member B10 (Homo sapiens, UniProt O60218). Kind of assay: Inhibition of reductase activity of N-terminal 6His-tagged human AKR1B10 expressed in Escherichia coli BL21(DE3) assessed as pyridine-3-aldehyde reduction. Put shortly:
as §1
Target sequence in this assay (O60218 whole entry): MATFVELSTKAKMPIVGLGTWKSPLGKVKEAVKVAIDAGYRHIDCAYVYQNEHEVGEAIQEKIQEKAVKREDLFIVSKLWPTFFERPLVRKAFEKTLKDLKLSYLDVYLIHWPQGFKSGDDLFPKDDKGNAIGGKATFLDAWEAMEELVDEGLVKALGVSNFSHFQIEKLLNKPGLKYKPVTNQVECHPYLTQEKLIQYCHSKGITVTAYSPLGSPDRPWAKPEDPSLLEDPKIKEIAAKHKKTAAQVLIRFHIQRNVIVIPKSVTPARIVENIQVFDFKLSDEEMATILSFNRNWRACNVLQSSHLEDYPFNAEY

The subject of assay [4] is HT-29. The assay can be described thus: Cytotoxicity against human HT-29 cells at 30 uM after 96 hrs by trypan blue exclusion assay. Format: functional, cell-based.
Assay [5] deals with T1, Aldo-keto reductase family 1 member B10. The assay can be described thus: Inhibition of N-terminal 6His-tagged human AKR1B10 overexpressed in human HeLa cells assessed as inhibition of […] pretreated for 2 hrs before [1-14C]farnesol challenge measured after 6 hrs. The class given is cell-based. The procedure, abridged:
(§2)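 HeLa cells were transfected with a pGW1 plasmid carrying AKR1B10 cDNA. Culture was DMEM with 10% FBS at 37 C and 5% CO2. Cells were pretreated with inhibitor for 2 h, then incubated with 20 μM [1-14C] labelled substrate for 6 h. Inhibition of farnesal reduction is the mean of duplicate experiments.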
Target sequence in this assay (O60218 whole entry, looked up): as the sequence (O60218 whole entry) above

Assay [6] addresses Aldo-keto reductase family 1 member B10 (Homo sapiens, UniProt O60218, K125L). Kind of assay: Competitive inhibition of dehydrogenase activity of N-terminal 6His-tagged human AKR1B10 K125L mutant expressed in Escherichia coli BL21(DE3) assessed as NADP+-linked geraniol oxidation.
Assay [7] addresses T1, Aldo-keto reductase family 1 member B10. The assay can be described thus: Competitive inhibition of dehydrogenase activity of N-terminal 6His-tagged human AKR1B10 expressed in Escherichia coli BL21(DE3) assessed as NADP+-linked geraniol oxidation.
Target sequence in this assay (O60218 whole entry): as above
Assay [8] deals with Aldo-keto reductase family 1 member B10 (Homo sapiens, UniProt O60218, W220Y). Kind of assay: Competitive inhibition of dehydrogenase activity of N-terminal 6His-tagged human AKR1B10 W220Y mutant expressed in Escherichia coli BL21(DE3) assessed as NADP+-linked geraniol oxidation.
Assay [9] deals with Aldo-keto reductase family 1 member B10 (Homo sapiens, UniProt O60218, Q303S). Kind of assay: Competitive inhibition of dehydrogenase activity of N-terminal 6His-tagged human AKR1B10 Q303S mutant expressed in Escherichia coli BL21(DE3) assessed as NADP+-linked geraniol oxidation.
Assay [10] deals with Aldo-keto reductase family 1 member B10 (Homo sapiens, UniProt O60218, V301L). The assay can be described thus: Competitive inhibition of dehydrogenase activity of N-terminal 6His-tagged human AKR1B10 V301L mutant expressed in Escherichia coli BL21(DE3) assessed as NADP+-linked geraniol oxidation.
Assay [11] concerns the target T1, Aldo-keto reductase family 1 member B10. Kind of assay: Non-competitive inhibition of reductase activity of N-terminal 6His-tagged human AKR1B10 expressed in Escherichia coli BL21(DE3) assessed as pyridine-3-aldehyde reduction.
Target sequence in this assay (O60218 whole entry, looked up): as the sequence (O60218 whole entry) above
Assay [12] has the same target. Kind of assay: Inhibition of N-terminal 6His-tagged human AKR1B10 overexpressed in human HeLa cells assessed as inhibition of […] at 1 uM pretreated for 2 hrs before [1-14C]farnesol challenge measured after 6 hrs. The class given is cell-based. Put shortly: as §2
Target sequence in this assay (O60218 whole entry, looked up): as the sequence (O60218 whole entry) above
For assay [13], the target named is DNA polymerase beta (Homo sapiens, UniProt P06746). The assay can be described thus: Inhibition of DNA polymerase beta.
Assay [14] addresses Phospholipase A2 (Homo sapiens, UniProt P04054). Kind of assay: Inhibition of phospholipase A2.
In assay [15] the test system is HT-29. The assay can be described thus: Cytotoxicity against human mitomycin C-resistant HT-29 cells assessed as growth inhibition after 96 hrs by trypan blue exclusion assay. Format: functional, cell-based.
The test system of assay [16] is HT-29. Kind of assay: Cytotoxicity against human HT-29 cells at 10 uM after 96 hrs by trypan blue exclusion assay. The class given is functional, cell-based.
Assay [17] relates to HT-29. Kind of assay: Inhibition of AKR1B10 mRNA expression in human HT-29 cells at 3 to 30 uM after 24 hrs by RT-PCR analysis. The class given is functional, cell-based. Put shortly: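 HT29 cells were treated for 24 h with 3, 10 and 30 μM compound. Total RNA was then extracted, and AKR1B10 mRNA was analysed by reverse transcription-PCR.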
Assay [18] deals with HT-29. The assay can be described thus: Cytotoxicity against human HT-29 cells after 96 hrs by trypan blue exclusion assay. The class given is functional. To be noted: HT-29, 96 h, read-out: LD50 (the source's name).

Aldo-keto reductase family 1 member B10 (Homo sapiens, UniProt O60218, V301L), sequence (O60218 whole entry V301L): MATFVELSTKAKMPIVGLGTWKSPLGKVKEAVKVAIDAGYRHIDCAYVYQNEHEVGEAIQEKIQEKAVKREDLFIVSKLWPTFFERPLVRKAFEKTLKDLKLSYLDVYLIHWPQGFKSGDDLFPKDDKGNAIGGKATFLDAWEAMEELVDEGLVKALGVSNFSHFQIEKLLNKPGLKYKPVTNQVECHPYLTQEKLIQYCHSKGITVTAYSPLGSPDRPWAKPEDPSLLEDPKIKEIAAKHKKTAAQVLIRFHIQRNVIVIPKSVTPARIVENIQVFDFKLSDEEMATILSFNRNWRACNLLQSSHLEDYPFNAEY
Aldo-keto reductase family 1 member B10 (Homo sapiens, UniProt O60218, K125L), sequence (O60218 whole entry K125L): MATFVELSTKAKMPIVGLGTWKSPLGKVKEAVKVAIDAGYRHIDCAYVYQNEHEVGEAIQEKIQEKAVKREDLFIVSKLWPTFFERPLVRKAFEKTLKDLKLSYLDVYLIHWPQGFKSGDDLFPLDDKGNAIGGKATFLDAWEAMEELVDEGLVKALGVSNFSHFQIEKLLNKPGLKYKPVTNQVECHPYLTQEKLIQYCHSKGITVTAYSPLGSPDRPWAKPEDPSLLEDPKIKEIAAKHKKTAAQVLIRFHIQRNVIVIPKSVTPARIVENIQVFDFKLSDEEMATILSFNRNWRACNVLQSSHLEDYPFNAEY
Aldo-keto reductase family 1 member B10 (Homo sapiens, UniProt O60218, Q303S), sequence (O60218 whole entry Q303S): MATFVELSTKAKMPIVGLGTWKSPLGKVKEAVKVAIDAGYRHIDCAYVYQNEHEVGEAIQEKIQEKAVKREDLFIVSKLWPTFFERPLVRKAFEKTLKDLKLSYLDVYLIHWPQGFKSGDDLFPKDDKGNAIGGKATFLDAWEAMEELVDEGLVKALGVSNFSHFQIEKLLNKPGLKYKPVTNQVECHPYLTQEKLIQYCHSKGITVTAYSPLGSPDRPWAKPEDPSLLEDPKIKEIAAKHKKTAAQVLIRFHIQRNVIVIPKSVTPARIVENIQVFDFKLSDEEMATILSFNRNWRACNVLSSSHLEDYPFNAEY
Phospholipase A2, sequence (P04054 whole entry): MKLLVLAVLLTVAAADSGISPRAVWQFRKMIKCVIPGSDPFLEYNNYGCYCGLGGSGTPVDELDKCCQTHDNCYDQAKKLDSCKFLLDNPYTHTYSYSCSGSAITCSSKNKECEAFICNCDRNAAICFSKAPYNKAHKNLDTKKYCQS
Aldo-keto reductase family 1 member B10 (Homo sapiens, UniProt O60218, W220Y), sequence (O60218 whole entry W220Y): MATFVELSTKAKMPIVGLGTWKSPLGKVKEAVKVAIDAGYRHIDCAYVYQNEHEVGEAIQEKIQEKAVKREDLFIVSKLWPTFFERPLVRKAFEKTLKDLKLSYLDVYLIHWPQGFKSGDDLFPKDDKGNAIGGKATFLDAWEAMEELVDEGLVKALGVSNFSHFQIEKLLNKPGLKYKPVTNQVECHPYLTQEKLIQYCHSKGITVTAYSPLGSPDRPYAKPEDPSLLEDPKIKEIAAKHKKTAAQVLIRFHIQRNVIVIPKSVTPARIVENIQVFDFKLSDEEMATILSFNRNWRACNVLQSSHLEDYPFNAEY

Turning to `CC1(C)CC[C@]2(CO)CC[C@]3(C)C(=CC[C@@H]4[C@@]5(C)CC[C@H](O)C(C)(C)[C@@H]5CC[C@]43C)[C@@H]2C1` [ERYTHRODIOL], the results for the IC50 in [1] and in [3] were 84 µM and 30 µM, respectively. Besides, the Ratio IC50 in assay [2] came out at 3.
Consider `C[C@H]1[C@H](C)CC[C@]2(C(=O)O)CC[C@]3(C)C(=CC[C@@H]4[C@@]5(C)C[C@@H](O)[C@H](O)[C@@](C)(CO)[C@@H]5CC[C@]43C)[C@H]12` [ASIATIC ACID], for which the half-inhibitory concentration (IC50) in assay [1] was 34 µM; in [3], 5.9 µM. For the same molecule, in assay [2], the Ratio IC50 came to 6.
For the molecule `COc1ccc2c(C(=S)N(C)CC(=O)O)cccc2c1C(F)(F)F` [TOLRESTAT], the outcome in [4] was Active. In addition, the inhibition result in assay [5] was “Active”. Also, in [3], the Ki was found to be 0.05 µM.
With `CC1(C)CC[C@]2(C(=O)O)CC[C@]3(C)C(=CC[C@@H]4[C@@]5(C)C[C@@H](O)[C@H](O)C(C)(C)[C@@H]5CC[C@]43C)[C@@H]2C1` [MASLINIC ACID], the IC50 in [1] turned out to be 72 µM; in assay [3] it was 0.63 µM. Also, the Ratio IC50 in [2] was 114.
Regarding `C=C(C)[C@@H]1CC[C@]2(C(=O)O)CC[C@]3(C)[C@H](CC[C@@H]4[C@@]5(C)CC[C@H](O)C(C)(C)[C@@H]5CC[C@]43C)[C@@H]12` [BETULINIC ACID], the IC50 in assay [1] stood at 11 µM; in [3], 2 µM. Moreover, in [2], the Ratio IC50 stood at 6.
As to `C[C@H](CCC(=O)O)[C@H]1CC[C@H]2[C@@H]3CC[C@@H]4C[C@@H](O)CC[C@]4(C)[C@H]3CC[C@]12C` [ISOLITHOCHOLIC ACID], the Ki in assay [3] amounted to 0.015 µM.
On to `C[C@H]1[C@H](C)CC[C@]2(C(=O)O)CC[C@]3(C)C(=CC[C@@H]4[C@@]5(C)CC[C@H](O)C(C)(C)[C@@H]5CC[C@]43C)[C@H]12` [URSOLIC ACID], for which the Ki in [6] came out at 2.8 µM; in assay [7], 2 µM; in assay [8] it was 6 µM; in assay [9], 3.7 µM; in [10], 2.1 µM. The results for the IC50 in assay [1] and in assay [3] were 41 µM and 4 µM, respectively. The Ratio IC50 in [2] was found to be 10. For the same molecule, in assay [11], the inhibition result is “Active”.
As to `CC1(C)[C@@H](O)CC[C@]2(C)[C@H]3C(=O)C=C4[C@@H]5C[C@@](C)(C(=O)O)CC[C@]5(C)CC[C@@]4(C)[C@]3(C)CC[C@@H]12` [ENOXOLONE], the IC50 in assay [1] stood at 280 µM; in assay [3] it was 4.9 µM. Further, the inhibition entry in assay [12] was “Active”. The Ratio IC50 in assay [2] worked out at 57.
In the case of `CC1(C)CC[C@]2(C(=O)O)CC[C@]3(C)C(=CC[C@@H]4[C@@]5(C)CC[C@H](O)C(C)(C)[C@@H]5CC[C@]43C)[C@@H]2C1` [OLEANOLIC_ACID], the concentration for half-maximal inhibition (IC50) in assay [13] is 3 µM; in [14], 3 µM; in assay [1] it was 124 µM. Moreover, the inhibition entry in assay [12] was “Active”. The result in assay [4] and in assay [16] was Active. The “growth inhibition (GI)” value in [15] is “Dose-dependent effect”. For the same molecule, the inhibition result in assay [17] was “inactive”. Besides, in assay [18], the CC50 turned out to be 180 µM.
